For orientation: efflux ratio means the permeability from basolateral to apical divided by that in the opposite direction, in the common usage. One may read the IC50 as the concentration that gives 50% inhibition. Broadly, the AUC(0-t) is the area under the concentration-time curve up to a stated or last time point.

A short description of series [1]: Drug level in cynomolgus monkey CSF at 10 mg/kg, po measured at 12 hrs post dose by LC-MS/MS analysis. Type of series: ADME, organism-based, Macaca fascicularis, Cerebrospinal fluid. The following applies: read-out: Drug uptake. A digest of the protocol: (§1)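 Cynomolgus monkeys (n = 3/group) fitted with subcutaneous CSF ports were dosed orally at 0.4−15.7 μmol/kg in 5% Solutol plus 20% Captisol in 25 mM PBS, pH 2. CSF (about 0.30 mL) and blood were sampled predose and at 0.5, 1, 2, 3, 4, 8, 12 and 24 h. Quantitation limit 1.0 ng/mL; mean ± SD.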

Series [2] can be described thus: Efflux ratio of apparent permeability in human Caco2 cells. The series is classed as ADME, cell-based. Particulars: Caco-2.
The nature of series [3]: Intrinsic clearance in rat. The series is classed as ADME.
Series [4] in a line: Drug level in cynomolgus monkey plasma at 10 mg/kg, po measured at 8 hrs post dose by LC-MS/MS analysis. Type of series: ADME, organism-based, Macaca fascicularis.
The target in another series is Cytochrome P450 2C9 (Homo sapiens, UniProt P11712). As to the kind of experiment: Inhibition of CYP2C9 (unknown origin). Type of series: ADME.
Cytochrome P450 2C9, sequence (P11712 whole entry): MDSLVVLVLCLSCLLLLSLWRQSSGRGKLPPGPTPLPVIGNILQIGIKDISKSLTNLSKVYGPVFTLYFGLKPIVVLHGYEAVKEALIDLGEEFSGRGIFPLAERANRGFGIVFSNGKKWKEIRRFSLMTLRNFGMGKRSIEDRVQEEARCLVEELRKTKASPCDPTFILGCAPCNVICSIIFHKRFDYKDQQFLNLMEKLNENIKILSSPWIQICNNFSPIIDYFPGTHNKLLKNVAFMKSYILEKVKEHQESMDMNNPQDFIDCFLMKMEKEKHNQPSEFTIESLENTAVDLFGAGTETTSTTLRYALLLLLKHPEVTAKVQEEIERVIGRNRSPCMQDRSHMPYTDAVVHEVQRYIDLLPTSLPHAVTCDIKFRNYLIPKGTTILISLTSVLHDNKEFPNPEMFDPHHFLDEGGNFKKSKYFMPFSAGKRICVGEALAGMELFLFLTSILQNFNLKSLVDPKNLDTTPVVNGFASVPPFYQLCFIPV
Series [5] can be described thus: AUClast in cynomolgus monkey plasma at 1 mg/kg, iv or 5 mg/kg, po measured up to 12 or 24 hrs post dose by LC-MS/MS analysis. The series is classed as ADME, organism-based, Macaca fascicularis. Summed up: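 Single-dose PK in female cynomolgus monkeys, n = 3 per group: 1.5 μmol/kg IV in 5% DMSO/10% Solutol in saline, pH 6.5 (2 mL/kg), or 7.8 μmol/kg PO in 5% Solutol in 20% Captisol, 25 mM PBS, pH 2 (5 mL/kg). Plasma parameters reported as mean ± SD.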

A short description of series [6]: Drug level in cynomolgus monkey plasma at 10 mg/kg, po measured at 1 hr post dose by LC-MS/MS analysis. The series is classed as ADME, organism-based, Macaca fascicularis. A digest of the protocol: as §1
The nature of series [7]: Total clearance in cynomolgus monkey at 1 mg/kg, iv or 5 mg/kg, po measured up to 12 or 24 hrs post dose by LC-MS/MS analysis. Type of series: ADME, organism-based, Macaca fascicularis. Particulars: in vivo. A digest of the protocol:
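Three female cynomolgus monkeys per group, single dose: IV 1.5 μmol/kg in 5% DMSO/10% Solutol in saline, pH 6.5 (2 mL/kg), or PO 7.8 μmol/kg in 5% Solutol in 20% Captisol, 25 mM PBS, pH 2 (5 mL/kg). Parameters come from plasma concentration–time data; mean ± SD.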

The nature of series [8]: Drug level in cynomolgus monkey plasma at 10 mg/kg, po measured at 2 hrs post dose by LC-MS/MS analysis. The series is classed as ADME, organism-based, Macaca fascicularis. A digest of the protocol: as §1
The subject of another series is Cynomolgus monkey. As to the kind of experiment: In vivo inhibition of glycine transporter-1 in cynomolgus monkey assessed as CSF glycine level at 10 mg/kg, po measured up to 24 hrs post dose by LC-MS/MS analysis relative to control. The series is classed as functional, Macaca fascicularis. The arrangement: scale not given: the % may be the effect or the level left. A digest of the protocol: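 Cynomolgus monkeys, n = 3 per group, given oral doses of 0.4, 1.5, 4.7 or 15.7 μmol/kg. Vehicle was 5% Solutol / 20% Captisol in 25 mM PBS, pH 2. CSF (about 0.30 mL) was drawn through subcutaneous ports with a sterile Huber needle predose and at 0.5, 1, 2, 3, 4, 8, 12 and 24 h. Matched blood was taken at each time. Mean ± SD.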

Series [9] is described as follows: Drug level in cynomolgus monkey plasma at 3 mg/kg, po measured at 24 hrs post dose by LC-MS/MS analysis. Type of series: ADME, organism-based, Macaca fascicularis.
Series [10] can be described thus: Ratio of drug level in Sprague-Dawley rat brain to plasma at 3 to 10 mg/kg, po measured 2 hrs post dose by LC-MS/MS analysis. The series is classed as ADME, organism-based. Particulars: read-out: BPR. Summed up: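 Drug-naive male Sprague–Dawley rats (n = 4–5/group) were dosed orally in 5% Solutol/10% Captisol in 25 mM PBS, pH 2, and euthanized by CO2 2 h post-dose. CSF (50–100 μL) was taken from the cisterna magna, and brain and plasma were collected; drug was measured in each matrix. Quantitation limit 1.0 ng/mL.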

The nature of series [11]: Drug level in Sprague-Dawley rat CSF at 30 mg/kg, po measured 2 hrs post dose by LC-MS/MS analysis. The series is classed as ADME, organism-based, Cerebrospinal fluid. The following applies: read-out: Drug uptake. A digest of the protocol:
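Drug-naive Sprague−Dawley rats (n = 4−5/group) were dosed orally once in 5% Solutol plus 20% Captisol in 25 mM PBS, pH 2, and euthanized 2 h later by CO₂. CSF was drawn from the cisterna magna. Drug was measured in CSF, brain and plasma; data as mean ± SEM.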

Series [12] relates to Rattus norvegicus. Briefly: In vivo inhibition of glycine transporter-1 in po dosed Sprague-Dawley rat assessed as increase in CSF glycine level measured 2 hrs post dose by LC-MS/MS analysis. The series is classed as functional. Summed up:
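Drug-naive adult male Sprague-Dawley rats, n = 4-5 per group, given a single oral dose of 0.4, 1.5, 4.7 or 15.7 μmol/kg. Vehicle was 5% Solutol + 10% Captisol in 25 mM PBS, pH 2. At 2 h, rats were killed by CO₂. CSF (50-100 μL) was taken from the cisterna magna, and brain and plasma were also collected. Glycine was measured by LC-MS/MS against a deuterated-glycine internal standard. Results given as % vehicle control (vehicle 30 min post-dose), mean ± SEM. Two-way ANOVA with Tukey test.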

The test system of series [13] is Rattus norvegicus. As to the kind of experiment: In vivo inhibition of glycine transporter-1 in Sprague-Dawley rat assessed as increase in CSF glycine level at 1 to 10 mg/kg, po qd for 5 days. Type of series: functional, organism-based. Summed up:
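Drug-naive Sprague-Dawley rats, n = 5 per group, dosed orally once daily for 5 days with vehicle or 1.6, 4.8 or 16.1 μmol/kg. Vehicle was 5% Solutol / 20% Captisol in 25 mM PBS, pH 2. Killed 2 h or 48 h after the last dose. CSF glycine was expressed as % of vehicle control (vehicle 2 h post last dose), mean ± SEM. Two-way ANOVA with Tukey test.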

Series [14] in a line: Drug level in Sprague-Dawley rat CSF at 1 mg/kg, po qd for 5 days measured 2 hrs post last dose by LC-MS/MS analysis. Type of series: ADME, organism-based, Cerebrospinal fluid. The following applies: read-out: Drug uptake. Summed up: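 Drug-naive Sprague−Dawley rats (n = 5/group) were dosed orally once daily for 5 days in 5% Solutol plus 20% Captisol in 25 mM PBS, pH 2, and sacrificed 2 h after the last dose. Drug was measured in CSF, brain and plasma; mean ± SEM.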

The source made the active and inactive calls. The rule behind the calls is not given here. Some results are limits rather than exact numbers.

As for `CC(NC(=O)c1ccc(C(F)(F)F)cc1Cl)C1(N2CCN(S(=O)(=O)c3cn(C)nn3)CC2)CCC(F)(F)CC1.Cl` (single isomer, unassigned; (+)), in series [1], the concentration at 12 h was determined as 5 ng/mL. Moreover, the efflux ratio in series [2] was 2. The molecule also showed a CL in [3] of 6 microL/ml/min. The molecule further showed a concentration at 8 h in series [4] of 156 ng/mL. On Cytochrome P450 2C9, this molecule showed a concentration for half-maximal inhibition (IC50) of more than 7.2 µM. This molecule also showed an AUC(0-t) at 24 h in series [5] of 690 ng·h/mL. Also, in series [6], the concentration at 1 h is 203 ng/mL. In series [7], this molecule showed a clearance of 24.9 mL/min/kg. In addition, the concentration at 2 h in series [8] was 222 ng/mL. The Activity in the series on Cynomolgus monkey is reported as more than 300%. Further, in series [9], the concentration at 24 h is less than 1 ng/mL. The Kp at 2 h in [10] fell in the range of 0.1 to 0.2.
As to `Cl.Cn1cc(S(=O)(=O)N2CCN(C3(CNC(=O)c4ccc(C(F)(F)F)cc4Cl)CCC(F)(F)CC3)CC2)nn1`, the concentration at 2 h in series [11] amounted to 8.3 nM; in [14], 1 nM. Also, the ED200 with Rattus norvegicus [12] fell in the range of 1.6 to 4.8 µmol/kg. For the same molecule, the inhibition entry in the series on Rattus norvegicus [13] is “Active”.
